Peptide text beside a SMILES is read from it. * marks the point of attachment. Cbz = O=C(OCc1ccccc1)*

Data set [1] concerns the target T1, OSBP (Homo sapiens, UniProt P22059).
T1 sequence (P22059 1-807): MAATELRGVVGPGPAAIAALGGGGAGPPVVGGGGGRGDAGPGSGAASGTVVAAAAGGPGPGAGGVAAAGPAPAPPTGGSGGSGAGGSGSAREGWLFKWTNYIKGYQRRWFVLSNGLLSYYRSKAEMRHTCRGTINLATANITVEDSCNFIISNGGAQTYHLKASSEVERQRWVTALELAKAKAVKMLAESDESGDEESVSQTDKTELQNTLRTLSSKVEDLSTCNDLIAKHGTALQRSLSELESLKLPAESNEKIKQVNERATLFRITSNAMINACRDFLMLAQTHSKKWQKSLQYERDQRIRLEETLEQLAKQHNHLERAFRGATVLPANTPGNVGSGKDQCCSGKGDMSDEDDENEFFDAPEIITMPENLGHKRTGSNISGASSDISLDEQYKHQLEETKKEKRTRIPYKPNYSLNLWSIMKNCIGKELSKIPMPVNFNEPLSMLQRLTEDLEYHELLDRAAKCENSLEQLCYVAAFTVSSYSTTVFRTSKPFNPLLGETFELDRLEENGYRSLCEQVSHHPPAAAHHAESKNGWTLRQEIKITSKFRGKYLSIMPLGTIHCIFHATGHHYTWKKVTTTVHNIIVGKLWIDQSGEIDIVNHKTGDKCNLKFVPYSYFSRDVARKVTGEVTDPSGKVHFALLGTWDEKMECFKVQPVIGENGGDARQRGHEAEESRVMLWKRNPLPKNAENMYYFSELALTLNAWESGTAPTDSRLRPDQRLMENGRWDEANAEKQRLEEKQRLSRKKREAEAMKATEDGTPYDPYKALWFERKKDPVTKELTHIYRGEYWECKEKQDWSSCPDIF
The data set is described as follows: OSBP protein levels by western blotting. It is filed as cell-based. The settings on record: HCT-116 cells; 25-OHC 10 μM. Summed up:
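HCT-116 cells were treated with test compound at 50 nM or 10 nM over a time course including 24 h. Some samples also received proteasome inhibitor MG-132 or lactacystin. OSBP was measured by western blotting with polyclonal rabbit anti-OSBP (N-terminus) antibody. Data are n = 3, compared with vehicle-treated cells by two-tailed Student's t-test.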
For orientation: Immunoblotting shows a protein as a band on a membrane.

A further data set has as its system human cancer cell lines. The settings on record: cited from earlier work.
For data set [2], the target named is T1, OSBP. The data set is described as follows: OSBP localization by immunofluorescence microscopy, HCT-116. It counts as cell-based. The settings on record: HCT-116 cells, 4 h; 5 μM schweinfurthin A, 10 nM OSW-1, 20 nM cephalostatin 1. The essentials: (§1)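 Cells on coverslips were grown 72 h, then given test compound or vehicle (4 h for HCT-116). They were fixed 10 min in 3.7% formaldehyde/PBS and permeabilised 5 min in 0.5% Triton X-100. Blocking used Image-iT FX, then 1% BSA/PBS. Rabbit anti-OSBP (N-terminus) and mouse anti-p230 were applied overnight at 4 °C, then Alexa Fluor secondaries for 60 min with Hoechst 33258. Imaging was by confocal microscopy.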

A further data set concerns the target T2, OSBP-Myc-His (Homo sapiens, UniProt P22059).
T2 sequence (P22059 1-807): T1 sequence (P22059 1-807)
The data set is described as follows: [3H]25-OHC charcoal-dextran binding assay, wild-type OSBP-Myc-His.

The next data set deals with HCT-116 p21^−/− cells. Briefly: Cell viability assay, HCT-116 p21-/-. It counts as cell-based, human. Particulars: GI50 after 48 h. The essentials:
(§2)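 HCT-116 p21+/+ and p21−/− cells were seeded in 96-well plates and rested 24 h. A time-zero plate was read with CellTiter-Blue (resazurin) after 90 min at 37 °C, fluorescence 544 nm ex / 590 nm em. Serially diluted test compound was added as 4× solution. Viability was re-read at 48 h and GI50 derived. For coadministration, 10 μM 25-OHC was added with test compound at 250 nM or 10 nM.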

A further data set concerns the target T3, ORP4L-Myc-His (Homo sapiens, UniProt Q969R2).
T3 sequence (Q969R2 1-916): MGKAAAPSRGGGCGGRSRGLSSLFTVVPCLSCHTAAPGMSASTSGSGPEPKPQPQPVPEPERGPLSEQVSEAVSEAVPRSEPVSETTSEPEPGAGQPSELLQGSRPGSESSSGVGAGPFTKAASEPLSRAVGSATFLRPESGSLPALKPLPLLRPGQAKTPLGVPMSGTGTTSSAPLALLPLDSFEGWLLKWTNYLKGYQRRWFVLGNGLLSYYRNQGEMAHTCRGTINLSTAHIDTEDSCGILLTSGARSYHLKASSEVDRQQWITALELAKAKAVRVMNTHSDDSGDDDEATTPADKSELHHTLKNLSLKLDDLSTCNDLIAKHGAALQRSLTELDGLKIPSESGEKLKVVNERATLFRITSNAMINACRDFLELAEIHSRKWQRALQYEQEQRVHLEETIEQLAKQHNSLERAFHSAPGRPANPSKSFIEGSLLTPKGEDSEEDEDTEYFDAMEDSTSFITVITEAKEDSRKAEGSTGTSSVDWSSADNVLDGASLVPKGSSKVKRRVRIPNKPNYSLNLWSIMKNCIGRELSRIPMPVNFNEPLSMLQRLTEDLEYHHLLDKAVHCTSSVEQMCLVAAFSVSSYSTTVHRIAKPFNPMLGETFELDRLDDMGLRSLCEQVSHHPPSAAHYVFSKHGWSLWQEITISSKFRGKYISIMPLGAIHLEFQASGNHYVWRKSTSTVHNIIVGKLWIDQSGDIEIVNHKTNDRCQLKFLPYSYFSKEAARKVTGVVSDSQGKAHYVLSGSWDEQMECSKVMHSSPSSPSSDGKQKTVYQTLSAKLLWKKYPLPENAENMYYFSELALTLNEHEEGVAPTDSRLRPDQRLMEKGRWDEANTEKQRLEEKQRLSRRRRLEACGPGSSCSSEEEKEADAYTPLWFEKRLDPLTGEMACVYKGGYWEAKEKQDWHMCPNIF
The data set is described as follows: [3H]25-OHC charcoal-dextran binding assay, ORP4L-Myc-His.

In data set [3] the test system is sphingomyelin biosynthesis in CHO-K1 cells. Briefly: Sphingomyelin biosynthesis, [3H]serine pulse labeling, CHO-K1. It counts as cell-based, Chinese hamster.
Data set [4] has as its target T1, OSBP. The data set is described as follows: OSBP localization by immunofluorescence microscopy, A549. It is filed as cell-based. Particulars: A549 cells. Summed up:
as §1

The subject of the next data set is HCT-116 cells. Briefly: Suppression of antiproliferative activity by 25-OHC coadministration. It counts as cell-based, human. The settings on record: HCT-116 and HeLa cell lines. Summed up:
as §2

For data set [5], the system named is HeLa cells overexpressing wild-type OSBP. Briefly: Overexpression-viability assay, wild-type OSBP-Myc-His. It counts as cell-based, human. Particulars: 48 h, versus lacZ.
The subject of data set [6] is HCT-116 p21^−/− cells stably transfected with shOSBP or shNT. Briefly: OSBP shRNA knockdown and dose-shift experiment. It counts as cell-based, human. Particulars: 72 h. Summed up:
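HCT-116 p21−/− cells were stably transfected with OSBP-targeting or nontargeting shRNA in the pSIREN-RetroQ vector. […] Values are mean ± s.d. of 3–4 experiments, compared with shNT cells by two-tailed Student's t-test.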

Data set [7] deals with HeLa cells overexpressing ORP4L. Briefly: Overexpression-viability assay, ORP4L-Myc-His. It counts as cell-based, human. The settings on record: 48 h, versus lacZ.

On to `CC(=O)N[C@@H](CSC(=O)[C@]1([C@@H](O)C(C)C)NC(=O)[C@H](C)[C@@H]1O)C(=O)O` [lactacystin, reference compound], for which the “Effect on OSBP levels (compound alone)” value on OSBP [1] is given as “did not affect OSBP concentrations”.

For `CC1C2C(CC3C4CCC5Cc6nc7c(nc6CC5(C)C4CC(O)C32C)CC2CC(O)C3C4=CC5OC6(CCC(C)(O)CO6)C(C)C5(O)C4(C)C(O)CC3C2(C)C7)OC12CCC(C)(C)O2` (stereo not shown) [ritterazine B], the “GI50 (half-maximal inhibitory concentration)” value with human cancer cell lines is “nanomolar range”. The OSBP localization result at OSBP [2] is recorded as “This effect was also observed”. In addition, the Ki on OSBP-Myc-His was 28 ± 4 nM; at ORP4L-Myc-His, over 360 nM. In addition, the “p21^−/− selectivity of growth inhibition (HCT-116 p21^−/− versus wild-type)” value in the data set with HCT-116 p21^−/− cells is “selectively growth-inhibitory”.

Consider `C/C=C(/C)C(=O)O[C@H]1C(C)=C2[C@H]([C@@H]1OC(=O)CCCCCCC)[C@@](C)(OC(C)=O)C[C@H](OC(=O)CCC)[C@@]1(O)[C@H]2OC(=O)[C@@]1(C)O` [thapsigargin], for which the “Inhibition of sphingomyelin biosynthesis (control cytotoxic / ER stress agents)” value in data set [3] is on record as “did not occur”.

In the case of `CC(C)C[C@@H](C=O)NC(=O)[C@H](CC(C)C)NC(=O)[C@H](CC(C)C)NC(=O)OCc1ccccc1` [MG-132, reference compound] (Cbz-Leu-Leu-Leu-aldehyde), at OSBP [1], the “Effect on OSBP levels (compound alone)” value was “did not affect OSBP concentrations”.

Regarding `COc1cc(/C=C/c2cc(O)c(C/C=C(\C)CCC=C(C)C)c(O)c2)cc2c1O[C@]1(C)C[C@@H](O)[C@@H](O)C(C)(C)[C@H]1C2` [schweinfurthin B], the “GI50 (half-maximal inhibitory concentration)” value with human cancer cell lines was “nanomolar range”. Further, the OSBP localization entry on OSBP [4] is recorded as “perinuclear OSBP staining similar to that seen with 25-OHC”.

Regarding `C[C@H]1CCC/C=C/[C@@H]2C[C@H](O)C[C@H]2[C@H](O)/C=C/C(=O)O1` [brefeldin A, reference compound], the “Effect of 25-OHC coadministration on antiproliferative activity” value in the data set on HCT-116 cells is reported as “did not affect”.

`CC(=O)O[C@H]1C(=O)[C@@]2(C)[C@H]([C@H](OC(=O)c3ccccc3)[C@]3(O)C[C@H](OC(=O)[C@H](O)[C@@H](NC(=O)c4ccccc4)c4ccccc4)C(C)=C1C3(C)C)[C@]1(OC(C)=O)CO[C@@H]1C[C@@H]2O` [taxol, reference compound]: the “Desensitization factor by OSBP overexpression (relative GI30)” value in [5] was “not affected”. Besides, the “Sensitization by OSBP shRNA knockdown (GI50 shift shOSBP vs shNT)” value in data set [6] is on record as “not affected”. Also, the “Effect of 25-OHC coadministration on antiproliferative activity” value in the data set on HCT-116 cells was “did not affect”. The “Inhibition of sphingomyelin biosynthesis (control cytotoxic / ER stress agents)” value in data set [3] was “did not occur”. In addition, the “Desensitization factor by ORP4L overexpression (relative GI30)” value in [7] is “not affected”.

The term Ki denotes a dissociation constant, usually derived from enzyme kinetics or from competition with a known ligand. A high value points to weaker binding.
